Measured values collected from several papers.
Histone acetyltransferase KAT6B: Histone acetyltransferase KAT6B (Homo sapiens, UniProt Q8WYB5)
NOX5: NADPH oxidase 5 (NOX5, Homo sapiens, UniProt Q96PH1)
DNA polymerase catalytic subunit: DNA polymerase catalytic subunit (Human cytomegalovirus, UniProt P08546)
PIK3CA: Phosphatidylinositol 4,5-bisphosphate 3-kinase catalytic subunit alpha isoform (PIK3CA, Homo sapiens, UniProt P42336)
KDR: Vascular endothelial growth factor receptor 2 (KDR, Homo sapiens, UniProt P35968)
Trpm7 F924W: Transient receptor potential cation channel subfamily M member 7 (Trpm7, Mus musculus, UniProt Q923J1, F924W)
PIK3CB: Phosphatidylinositol 4,5-bisphosphate 3-kinase catalytic subunit beta isoform (PIK3CB, Homo sapiens, UniProt P42338)

CCOc1cccc(-c2ccccc2)c1S(=O)(=O)NC(=O)c1cc2c(C)cc(OC)cc2o1 — IC50 (Histone acetyltransferase KAT6B; enzyme activity; inhibitor; TR-FRET): 0.051 µM
Cc1coc2c1C(=O)C(=O)c1c-2ccc2c1CCCC2(C)C — IC50 (NOX5; enzyme activity; inhibitor): 1.9 µM
CNC(=O)c1cnc(Nc2ccccc2C)c(NC(=O)c2cc(F)cc(C(F)(F)F)c2)c1 — IC50 (Phosphatidylinositol 4,5-bisphosphate 3-kinase catalytic subunit alpha isoform (PIK3CA, Homo sapiens, UniProt P42336, H1047R); enzyme activity; inhibitor; with preincubation): 0.334 µM
O=C(NS(=O)(=O)c1ccccc1-c1ccccc1)c1cc2ccc(OCCO)cc2o1 — IC50 (Histone acetyltransferase KAT6B; enzyme activity; inhibitor; TR-FRET): 5.94 µM
CC1(C)CN(C(=O)Cn2c(=O)c(C(=O)NCc3ccc(Cl)cc3)cc3nccnc32)C1 — IC50 (DNA polymerase catalytic subunit; enzyme activity; inhibitor): 2.26 µM
COc1cc(C)c2cc(C(=O)NS(=O)(=O)c3ccccc3OC)oc2c1 — IC50 (Histone acetyltransferase KAT6B; enzyme activity; inhibitor; TR-FRET): 0.068 µM
Cc1nc(Nc2ccc3c(c2)/C(=C/c2ccccc2Cl)C(=O)N3)c2ccccc2n1 — IC50 (PIK3CA; enzyme activity; inhibitor; ADP detection): 0.0277 µM
COc1cc(C)c2cc(C(=O)NS(=O)(=O)c3cccc4ccc(C)nc34)oc2c1 — IC50 (Histone acetyltransferase KAT6B; enzyme activity; inhibitor; TR-FRET): 0.022 µM
Cc1nc(Nc2ccc3c(c2)C(C)(C)C(=O)N3C)c2ccccc2n1 — IC50 (PIK3CA; enzyme activity; inhibitor; ADP detection): 0.164 µM
O=c1oc(-c2ccco2)nc2ccccc12 — IC50 (Cathepsin G (CTSG, Homo sapiens, UniProt P08311); enzyme activity; inhibitor; absorbance; pH 7.4): 0.84 µM
CC(=NNC(N)=S)c1ccc(Nc2nnc(-c3ccc(Cl)cc3)c3ccccc23)cc1 — IC50 (KDR; cell-free assay; inhibitor): 0.375 µM
CCOc1ccccc1S(=O)(=O)NC(=O)c1cc2c(OC)cc(OC)cc2o1 — IC50 (Histone acetyltransferase KAT6B; enzyme activity; inhibitor; TR-FRET): 0.309 µM
Cc1nc(N(C)c2ccc3c(c2)/C(=C/c2ccccc2Cl)C(=O)N3C)c2ccccc2n1 — IC50 (PIK3CA; enzyme activity; inhibitor; ADP detection): 0.0534 µM
CNCCN1CCN(c2cnc3c(cc(C(=O)NCc4ccc(Cl)cc4)c(=O)n3CC(=O)N3CC(C)(F)C3)n2)C1=O — IC50 (DNA polymerase catalytic subunit; enzyme activity; inhibitor): 0.571 µM
O=C(Nc1ccccc1)Nc1ccc(Oc2nnc(-c3ccc(Cl)cc3)c3ccccc23)cc1 — IC50 (KDR; cell-free assay; inhibitor): 0.195 µM
COc1cc2ncnc(N(C)c3ccc4c(c3)/C(=C/c3cccc(Cl)c3)C(=O)N4C)c2cc1OC — IC50 (PIK3CA; enzyme activity; inhibitor; ADP detection): > 1 µM
N#Cc1ccc(COC[C@H]2O[C@@H](n3c(NCc4ccc(Cl)c(Cl)c4)nc4c(N)ncnc43)[C@H](O)[C@@H]2O)cc1 — IC50 (Trpm7 F924W; calcium signal): 5.58 µM
Cc1nc(Nc2ccc3c(c2)C(C)(C)C(=O)N3)c2ccccc2n1 — IC50 (PIK3CA; enzyme activity; inhibitor; ADP detection): 0.195 µM
COc1cc(C)c2cc(C(=O)NS(=O)(=O)c3ccc(C)cc3-c3ccccc3)oc2c1 — IC50 (Histone acetyltransferase KAT6B; enzyme activity; inhibitor; TR-FRET): 0.041 µM
COc1cc2ncnc(Nc3ccc4c(c3)/C(=C/c3cccc(Cl)c3)C(=O)N4C)c2cc1OC — IC50 (PIK3CB; enzyme activity; inhibitor; ADP detection): 0.11 µM
O=C(O)Cc1csc(NC(=O)c2cc3ccccc3[nH]2)n1 — IC50 (KDR; enzyme activity; inhibitor; ELISA): 1.21 µM
Cc1coc2c1C(=O)C(=O)c1c-2ccc2c(C)cccc12 — IC50 (NOX5; enzyme activity; inhibitor): 3.9 µM
Cc1nc(Nc2ccc3c(c2)/C(=C/c2ccccc2C)C(=O)N3)c2ccccc2n1 — IC50 (PIK3CA; enzyme activity; inhibitor; ADP detection): 0.0455 µM
C[C@H]1COC2=C1C(=O)C(=O)c1c2ccc2c1CCCC2(C)C — IC50 (NOX5; enzyme activity; inhibitor): 4.3 µM
COc1cc(C)c2cc(C(=O)NS(=O)(=O)c3ccc(-c4ccccc4)cc3)oc2c1 — IC50 (Histone acetyltransferase KAT6B; enzyme activity; inhibitor; TR-FRET): 0.161 µM
COc1cc2ncnc(Nc3ccc4c(c3)/C(=C/c3ccccc3)C(=O)N4C)c2cc1OC — IC50 (PIK3CB; enzyme activity; inhibitor; ADP detection): 0.506 µM
c1ccc2c(c1)CCC[C@H]2Nc1nc2ccccc2[nH]1 — IC50 (Trpm7 F924W; calcium signal): 5.12 µM
